Tests used:
K562 [1] = test: Induction of apoptosis in human K562 cells at 2 nM after 48 hrs by Annexin-V/propidium iodide staining-based flow cytometric analysis (reference value: 5.96%)
K562 [2] = test: Cell cycle arrest in human K562 cells assessed as accumulation of cells at G2 phase at 2 nM after 48 hrs by propidium iodide staining-based flow cytometric analysis (reference value: 10.51%); assay type: functional
L02 = test: Antiproliferative activity against human LO2 cells after 72 hrs by MTT assay; assay type: cell-based; details: L02, 72 h
Method in brief: (§1)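 Cells preincubated 24 h at 37 °C, 5% CO₂. Compounds added at several concentrations in medium with 0.1% DMSO for 72 h. MTT (5 mg/mL in PBS) then added for 4 h, and optical density read at 490 nm. IC50 taken from dose-response curves; mean ± SD of at least three independent experiments.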

Tubulin (Sus scrofa) = Tubulin (Sus scrofa) (UniProt P02554+P02550); test: Inhibition of [3H]-colchicine binding to biotinylated porcine tubulin at 5 uM after 2 hrs by SPA relative to control; assay type: protein assay
Method in brief: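 Scintillation proximity assay: 0.08 μM [3H]colchicine incubated with biotinylated porcine tubulin (0.5 μg) and test compound for 2 h at 37 °C in 80 mM PIPES pH 6.8, 1 mM EGTA, 10% glycerol, 1 mM MgCl2, 1 mM GTP. Streptavidin SPA beads then added, and bound radioactivity counted by scintillation counter.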

Bel-7402 = test: Antiproliferative activity against human Bel7402 cells after 72 hrs by MTT assay; assay type: functional, cell-based; details: Bel-7402, 72 h
Method in brief: as §1

Tubulin (Homo sapiens) = Tubulin (Homo sapiens) (UniProt P68371+Q9H4B7+P0DPH7+P68366+Q13509+Q71U36+P04350+Q3ZCM7+P07437+P68363+Q9BQE3+Q6PEY2+Q13885+Q9BVA1+Q9BUF5); test: Induction of microtubule disruption in human K562 cells after 24 hrs by DAPI staining-based fluorescence assay; assay type: cell-based
Method in brief: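 K562 cells exposed 24 h to 1, 2 or 4 nM compound or 0.1% DMSO. Fixed in 4% paraformaldehyde and blocked 20 min with goat serum at room temperature. Incubated with anti-α-tubulin monoclonal antibody for 2 h at 37 °C, then fluorescent antibody, with DAPI nuclear counterstain. Imaged by confocal microscopy.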

K562 [3] = test: Induction of apoptosis in human K562 cells after 48 hrs by […]-based flow cytometric analysis; assay type: functional, cell-based
Tubulin = Tubulin (Sus scrofa, UniProt P02554+P02550); test: Inhibition of porcine brain tubulin polymerization preincubated for 30 mins and measured every 2 mins for 60 mins by spectrophotometric analysis
[4] = Drug resistance index, ratio of IC50 for VCR-resistant human K562/VCR cells to IC50 for human K562 cells; assay type: functional
K562 [5] = test: Cell cycle arrest in human K562 cells assessed as accumulation of cells at S phase at 4 nM after 48 hrs by propidium iodide staining-based flow cytometric analysis (reference value: 19.93%); assay type: functional
H22 (Mus musculus) [6] = test: Antiproliferative activity against mouse H22 cells after 72 hrs by MTT assay; details: H22, 72 h
K562 [7] = test: Antiproliferative activity against human K562 cells after 72 hrs by MTT assay; assay type: functional, cell-based; details: K562, 72 h
Method in brief: as §1

K562 [8] = test: Induction of mitochondrial membrane potential loss in human K562 cells assessed as collapsed mitochondrial membrane at 4 nM after 48 hrs by JC-1 dye-based flow cytometric analysis (RVB = 6.17%)
[9] = Antiproliferative activity against human taxol-resistant HCT8/T cells after 72 hrs by MTT assay; assay type: functional; details: HCT-8, 72 h
Method in brief: as §1

KB = test: Antiproliferative activity against human KB cells after 72 hrs by MTT assay; assay type: functional, cell-based
Method in brief: as §1

H22 (Mus musculus) [10] = test: Antitumor activity against mouse H22 cells xenografted in ICR mouse assessed as reduction in tumor weight at 20 mg/kg/day, iv for 21 days relative to control; parameters: scale not given: the % may be the effect or the level left
K562 [11] = test: Induction of mitochondrial membrane potential loss in human K562 cells assessed as intact mitochondrial membrane at 2 nM after 48 hrs by JC-1 dye-based flow cytometric analysis (RVB = 93.17%)

Tubulin (Sus scrofa), sequence (P02550 whole entry, looked up): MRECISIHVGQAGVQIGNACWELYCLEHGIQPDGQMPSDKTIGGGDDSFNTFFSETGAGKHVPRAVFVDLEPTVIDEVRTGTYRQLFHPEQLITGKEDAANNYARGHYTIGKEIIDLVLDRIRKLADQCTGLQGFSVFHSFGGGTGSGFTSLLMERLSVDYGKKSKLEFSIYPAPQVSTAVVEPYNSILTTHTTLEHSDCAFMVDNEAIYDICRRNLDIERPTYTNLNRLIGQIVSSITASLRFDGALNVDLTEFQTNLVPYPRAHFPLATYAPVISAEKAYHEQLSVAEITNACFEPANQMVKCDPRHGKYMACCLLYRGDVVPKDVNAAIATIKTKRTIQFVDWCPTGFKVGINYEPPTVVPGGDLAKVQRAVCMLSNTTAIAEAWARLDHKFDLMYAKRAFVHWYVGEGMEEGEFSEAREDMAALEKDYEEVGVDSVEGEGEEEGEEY
Tubulin (Sus scrofa), sequence (P02554 whole entry, looked up): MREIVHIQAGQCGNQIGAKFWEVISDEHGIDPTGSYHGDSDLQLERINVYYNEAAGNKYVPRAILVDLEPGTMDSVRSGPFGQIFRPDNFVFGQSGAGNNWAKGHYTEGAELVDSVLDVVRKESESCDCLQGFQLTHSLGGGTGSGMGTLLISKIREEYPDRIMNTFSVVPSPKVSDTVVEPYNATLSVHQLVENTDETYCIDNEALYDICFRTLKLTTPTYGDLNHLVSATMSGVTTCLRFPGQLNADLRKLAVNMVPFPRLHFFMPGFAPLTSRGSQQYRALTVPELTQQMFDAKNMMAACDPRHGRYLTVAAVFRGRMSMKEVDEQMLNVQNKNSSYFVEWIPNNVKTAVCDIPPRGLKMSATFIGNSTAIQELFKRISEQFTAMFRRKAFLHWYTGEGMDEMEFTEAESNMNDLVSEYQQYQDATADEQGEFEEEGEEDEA

inhibition (Tubulin (Sus scrofa)): 90.5%
IC50 (Bel-7402): 0.01 µM
Activity (Tubulin (Homo sapiens)): Dose-dependent effect
IC50 (Tubulin): 2.09 µM
IC50 (K562 [7]): 0.002 µM
IC50 (KB): 0.005 µM
Compound: C=C(c1ccc2c(ccn2CO)c1)c1cc(C)nc2ccccc12
Activity (K562 [1]): 54.9%
Activity (K562 [2]): 16.16%
IC50 (L02): 0.048 µM
Activity (K562 [3]): Dose-dependent effect
Ratio IC50 [4]: 15.5
Activity (K562 [5]): 31%
IC50 (H22 (Mus musculus) [6]): 0.006 µM
Activity (K562 [8]): 73.55%
IC50 [9]: 0.088 µM
Activity (H22 (Mus musculus) [10]): 57.3%
Activity (K562 [11]): 45.4%
